DNMT1 block: human DNMT1 methyltransferase inhibitors, primary screen, biochemical, molecular beacon, fluorescence, HinP1I cleavage, uHTS; inhibition (reported as % activation of signal), % at 10 µM; actives 0.83% (n = 360,000); AID 588458, 2011; in the data active = inhibition above about 50%
SUMO1 PPI mod: modulators of SUMO1 protein-protein interactions, primary screen, biochemical, uHTS; SUMO1 binding to a labelled peptide, TR-FRET, 1 h; inhibition, % at 20 µM; actives 0.33% (n = 360,000); in the data active = inhibition above about 37%
Target sequence (P63165 whole entry, looked up): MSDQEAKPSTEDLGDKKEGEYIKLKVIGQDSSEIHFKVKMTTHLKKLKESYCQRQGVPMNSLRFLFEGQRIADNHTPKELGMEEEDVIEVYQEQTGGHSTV
UHRF1 binding: UHRF1 methylated DNA binding inhibitors, primary screen, counter-screen for MBD2 inhibitor project, biochemical, TR-FRET, human UHRF1, single concentration; actives 0.75% (n = 370,000); inhibition, % at 4.4 µM; E3 ubiquitin-protein ligase UHRF1 (Homo sapiens), Q96T88; AID 687016, 2013; UHRF1 binding to methylated oligo; in the data active = inhibition above about 21%;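 also: UHRF1 SRA domain binding a hemimethylated CpG hairpin DNA probe; 0% = median of test compound wells and 100% = reference inhibitor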
HCV NS3 hel inh: inhibitors of HCV NS3 helicase, primary screen, biochemical, Cy5 molecular beacon fluorescence | actives 0.56% (n = 290,000) | Hepatitis C virus NS3 helicase | inhibition, % at 10.9 µM | NS3 helicase DNA unwinding;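 active = inhibition above the mean of all tested compounds plus 3 SD, set per campaign, cut at about 35% in these data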;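 also: 0% = DMSO wells and 100% = thioflavine S control wells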
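System: Hepatitis C virus NS3 helicase domain fragment enzyme | Reagent: Annealed dual-labelled DNA beacon duplex, ATP-started | Compound dosing: 10.9 µM single point, 0.8% DMSO | Incubation: 1 h reaction at 25 °C, ATP-initiated | Technique: Cy5 fluorescence | Evaluation: Percent inhibition from t60/t0 fluorescence ratio | Benchmarks: Low DMSO, high thioflavine S at 110 µM | Replication: Singlicate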
MBD2 inh: inhibitors of MBD2 binding to methylated DNA, primary screen, biochemical, TR-FRET, DNA-binding domain, human; AID 686964, 2013; MBD2 binding to methylated oligonucleotide; actives 0.31% (n = 370,000); inhibition, % at 4.4 µM; in the data active = inhibition above about 13%
Target sequence (Q9UBB5 whole entry, looked up, the tested form may be a part): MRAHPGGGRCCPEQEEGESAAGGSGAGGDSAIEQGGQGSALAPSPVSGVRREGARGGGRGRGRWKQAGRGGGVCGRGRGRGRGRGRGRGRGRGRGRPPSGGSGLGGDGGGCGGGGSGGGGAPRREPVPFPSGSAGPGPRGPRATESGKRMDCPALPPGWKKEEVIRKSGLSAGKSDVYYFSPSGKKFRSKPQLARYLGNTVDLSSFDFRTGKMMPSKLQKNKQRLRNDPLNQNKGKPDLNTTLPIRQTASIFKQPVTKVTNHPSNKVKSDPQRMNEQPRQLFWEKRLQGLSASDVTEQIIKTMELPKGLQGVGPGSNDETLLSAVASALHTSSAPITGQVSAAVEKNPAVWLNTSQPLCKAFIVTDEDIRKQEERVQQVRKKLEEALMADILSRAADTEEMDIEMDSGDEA
DSG3 Ab inh: inhibitors of pemphigus antibody binding to DSG3, primary screen, biochemical, bead-based, flow cytometry, scFv-GFP | DSG3-coupled beads, scFv-anti-DSG3-GFP binding; active compounds read low | binding (percent of control), % at 10 µM | actives 0.48% (n = 310,000) | AID 588358, 2011;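 active = binding more than 3 SD below its plate's average and above zero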;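 also: hits lower antibody fragment binding to DSG3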
Active calls of the source: *. Compounds with a hit are over-represented: about 2.5% of the library has one in this group of screens.

`COc1ccc(/C=C(\NC(=O)c2ccccc2)C(=O)N2CCCCC2)cc1OC` gave DNMT1 block 2, SUMO1 PPI mod 4, UHRF1 binding 56*, HCV NS3 hel inh -7, MBD2 inh -2 and DSG3 Ab inh 97.
For Oc1[nH]c2ccccc2c1N=Nc1ccccc1Cl the results were DNMT1 block 54*, SUMO1 PPI mod -3, UHRF1 binding -1, MBD2 inh -3 and DSG3 Ab inh 97.
O=C(Nc1ccccc1F)C1CCN(C(=O)NCc2ccccc2)CC1 was read as DNMT1 block 0, SUMO1 PPI mod 0, UHRF1 binding 24*, HCV NS3 hel inh 6, MBD2 inh 3 and DSG3 Ab inh 96.
`COC(=O)c1cc(OC)c(OC)cc1NC(=O)CCNC(=O)c1ccco1` gave DNMT1 block 1, SUMO1 PPI mod 4, UHRF1 binding 0, HCV NS3 hel inh 4 and MBD2 inh 3.
For O=C(CSc1nc(=O)n(CCN2CCOCC2)c2c1CCCC2)Nc1cccc([N+](=O)[O-])c1 the results were DNMT1 block -3, SUMO1 PPI mod -27, UHRF1 binding 3, MBD2 inh 5 and DSG3 Ab inh 102.
For Cc1ccc(-c2nc(N3CCN(C)CC3)c3ccccc3n2)cc1 the results were DNMT1 block 13, SUMO1 PPI mod 3, UHRF1 binding 0, HCV NS3 hel inh -32, MBD2 inh 5 and DSG3 Ab inh 101.
Screening Cc1cc(=O)[nH]c(N/N=C/c2cc(C)n(CC(F)(F)F)c2C)n1 returned DNMT1 block -5, SUMO1 PPI mod -3, UHRF1 binding 4, HCV NS3 hel inh -6, MBD2 inh 1 and DSG3 Ab inh 92.
Screening CN(C(=O)c1cccc(NC(=O)Cc2cccc(NC(=O)C3CCCN(C(=O)C4CC4)C3)c2)c1)C1CC1 (stereo not given) returned DNMT1 block 7, SUMO1 PPI mod -1, UHRF1 binding 0, MBD2 inh -1 and DSG3 Ab inh 107.
For CCOc1cc(N2CCOCC2)c(OCC)cc1NC(=O)C1=COCCO1 the results were DNMT1 block 4, SUMO1 PPI mod 4, UHRF1 binding -1, MBD2 inh -6 and DSG3 Ab inh 104.
For O=C(Nc1ccc(OC(F)F)cc1)c1ncc(Cl)c(Cl)c1Cl the results were DNMT1 block 5, SUMO1 PPI mod 0, UHRF1 binding 24*, HCV NS3 hel inh -3, MBD2 inh 13 and DSG3 Ab inh 113.
Screening O=C(Cn1cc(COc2ccc(Br)cc2)nn1)c1ccc(O)cc1 returned DNMT1 block -3, SUMO1 PPI mod -3, UHRF1 binding 9, MBD2 inh 5 and DSG3 Ab inh 101.
For CCC(Oc1ccccc1)C(=O)Nc1cc(Cl)ccc1-n1cncn1 (stereo not given) the results were DNMT1 block 0, SUMO1 PPI mod 6, UHRF1 binding 1, MBD2 inh -6 and DSG3 Ab inh 101.
Cc1ccc(C(=O)N(CN2CCCC2=O)c2ccc(F)cc2)cc1C was read as DNMT1 block -2, SUMO1 PPI mod -3, UHRF1 binding 1, HCV NS3 hel inh 7, MBD2 inh 5 and DSG3 Ab inh 104.
For COc1cccc(-c2ccnc3[nH]n(-c4ccccc4)c(=O)c23)c1 the results were DNMT1 block -3, SUMO1 PPI mod -1, UHRF1 binding 9, HCV NS3 hel inh 13, MBD2 inh -3 and DSG3 Ab inh 91.
Screening O=C(C[n+]1ccc(-c2ccccc2)cc1)Nc1ccc([N+](=O)[O-])cc1 returned DNMT1 block 1, SUMO1 PPI mod -38, UHRF1 binding -2, HCV NS3 hel inh -35, MBD2 inh -8 and DSG3 Ab inh 103.
`CCc1ccc(C(=O)Nc2ccc(S(=O)(=O)Nc3nc(C)cc(C)n3)cc2)o1` gave DNMT1 block 7, SUMO1 PPI mod 8, UHRF1 binding 1, HCV NS3 hel inh -5, MBD2 inh -4 and DSG3 Ab inh 35*.
Screening O=C(Nc1ccc(NC(=O)c2ccco2)c(Cl)c1)c1ccccc1 returned DNMT1 block -10, SUMO1 PPI mod 2, UHRF1 binding 42*, HCV NS3 hel inh -8, MBD2 inh 3 and DSG3 Ab inh 90.
`CN1CCN(S(=O)(=O)c2cccc(C(=O)N3CCN(c4ccccc4)CC3)c2)CC1` gave DNMT1 block 7, SUMO1 PPI mod 3, UHRF1 binding 49*, MBD2 inh 4 and DSG3 Ab inh 102.
`CCN(CC)S(=O)(=O)c1cccc(-c2nnc(SCCOc3ccc(Cl)cc3)o2)c1` gave DNMT1 block -6, SUMO1 PPI mod 0, UHRF1 binding -2, HCV NS3 hel inh 5, MBD2 inh 3 and DSG3 Ab inh -11*.
O=C(COC(=O)c1ccc(S(=O)(=O)NCc2ccco2)cc1)NCCC1=CCCCC1 was read as DNMT1 block 36, SUMO1 PPI mod 0, UHRF1 binding 5, HCV NS3 hel inh 1, MBD2 inh 0 and DSG3 Ab inh inconclusive.
`CC(C)N(C)c1ncnc2c1ncn2[C@H]1CN(Cc2cccnc2)C[C@@H](CO)O1` gave DNMT1 block -3, SUMO1 PPI mod -4, UHRF1 binding -1 and MBD2 inh -6.
Cc1cc(C)cc(-n2c(SCC(=O)NCc3ccc4c(c3)OCO4)nc3ccccc3c2=O)c1 was read as DNMT1 block 7, SUMO1 PPI mod 1, UHRF1 binding 2, HCV NS3 hel inh -3, MBD2 inh 3 and DSG3 Ab inh 78.
`NC(=O)c1ccsc1NC(=O)COC(=O)c1cc(=O)[nH]c2ccccc12` gave DNMT1 block 2, SUMO1 PPI mod 49*, UHRF1 binding -2, MBD2 inh -2 and DSG3 Ab inh 83*.
CC(C)CC(=O)Nc1cccc(C(C)O)c1 (stereo not given) was read as UHRF1 binding 21*, HCV NS3 hel inh 5 and MBD2 inh -2.
For CCC(=O)c1ccc(OCC(=O)Nc2nc(-c3cccnc3)cs2)cc1 the results were DNMT1 block 41, SUMO1 PPI mod 46*, UHRF1 binding -3, MBD2 inh -8 and DSG3 Ab inh 100.
For C[C@H]1C[C@H]2[C@@H]3CCC4=CC(=O)C=C[C@]4(C)[C@@]3(Cl)[C@@H](O)C[C@]2(C)[C@@]1(O)C(=O)CO the results were DNMT1 block -3, SUMO1 PPI mod -4, UHRF1 binding 1, HCV NS3 hel inh 3, MBD2 inh -1 and DSG3 Ab inh -13*.

Bioassay records as filed in PubChem BioAssay.
